In ChEMBL document CHEMBL4321819, “Simple Structural Modifications Converting a Bona fide MDM2 PROTAC Degrader into a Molecular Glue Molecule: A Cautionary Tale in the Design of PROTAC Degraders” (J Med Chem, 2019):
Active and inactive are the calls of the source. The rule behind the calls is not given here.

Key:
[1] = molecular target: T1, E3 ubiquitin-protein ligase Mdm2 (Homo sapiens, UniProt Q00987); assay: Displacement of PMDM6-F fluorescent probe from human recombinant His-tagged MDM2 (1 to 118 residues) after 15 mins by fluorescence polarization assay
Outline: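 Recombinant human His-tagged MDM2 (residues 1–118) with a FAM-labelled p53-based peptide as fluorescent probe; competitive fluorescence-polarization binding. Mean ± standard error from at least three independent experiments.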
Target sequence in this assay (Q00987 whole entry, the tested form may be a part): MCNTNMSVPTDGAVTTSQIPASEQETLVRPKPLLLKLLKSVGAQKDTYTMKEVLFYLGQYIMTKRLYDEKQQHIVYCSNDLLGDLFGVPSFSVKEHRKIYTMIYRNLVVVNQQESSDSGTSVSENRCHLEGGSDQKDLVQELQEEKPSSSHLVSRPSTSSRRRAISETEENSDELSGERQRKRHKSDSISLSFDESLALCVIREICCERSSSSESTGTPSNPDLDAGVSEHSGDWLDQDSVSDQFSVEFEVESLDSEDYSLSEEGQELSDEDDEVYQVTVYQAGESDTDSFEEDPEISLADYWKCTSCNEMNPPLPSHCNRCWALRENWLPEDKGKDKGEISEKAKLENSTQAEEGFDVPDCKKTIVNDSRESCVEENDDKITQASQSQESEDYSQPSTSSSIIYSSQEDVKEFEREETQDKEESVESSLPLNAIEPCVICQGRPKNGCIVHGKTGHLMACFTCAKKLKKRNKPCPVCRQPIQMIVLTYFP

[2] = molecular target: T1, E3 ubiquitin-protein ligase Mdm2; assay: Induction of MDM2 degradation in human RS4:11 cells assessed as downregulation of MDM2 at 1 to 30 nM after 1 hr by Western blot analysis; format: cell-based
Outline: (§1)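 Western blots of MDM2 and p53 protein were run on RS4;11 cells (wild-type p53) in RPMI 1640 with 10% FBS. 2×10^6 cells/well were treated at the indicated concentrations for 1 h or 2 h. Lysis was in ice-cold buffer with protease inhibitor, followed by probing with specific antibodies.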
Target sequence in this assay (Q00987 whole entry, looked up, the tested form may be a part): as the sequence (Q00987 whole entry, the tested form may be a part) above

[3] = tested on: RS4-11; assay: Antiproliferative activity against human RS4:11 cells expressing wild type p53 assessed as cell growth inhibition after 4 days by WST-8 assay; format: functional, cell-based; conditions: RS4-11, 96 h
Outline: (§2)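 Leukemia cells seeded at 10000–20000 cells/well, breast cancer lines at 5000–10000 cells/well. Serially diluted compound added, then 4 days at 37 °C, 5% CO2. Growth read with WST-8 reagent after at least 1 h, absorbance at 450 nm. RS4;11, MOLM-13 and breast lines were grown in RPMI 1640; MV-4-11 and HL-60 in IMDM; all with 10% FBS. Mean ± SE, at least three independent experiments.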

[4] = tested on: MV4-11; assay: Antiproliferative activity against human MV4-11 cells expressing wild type p53 assessed as cell growth inhibition after 4 days by WST-8 assay; format: functional, cell-based; conditions: MV4-11, 96 h; outline: as §2
[5] = Antiproliferative activity against human RS4:11/IRMI-2 cells harboring p53 hotspot mutation Y236H/R249G assessed as cell growth inhibition after 4 days by WST-8 assay; format: functional, cell-based; conditions: RS4-11, 96 h; outline: as §2
[6] = tested on: MDA-MB-468; assay: Antiproliferative activity against human MDA-MB-468 cells harboring mutant p53 assessed as cell growth inhibition after 4 days by WST-8 assay; format: functional, cell-based; conditions: MDA-MB-468, 96 h; outline: as §2
[7] = molecular target: T1, E3 ubiquitin-protein ligase Mdm2; assay: Induction of MDM2 degradation in human RS4:11 cells assessed as downregulation of MDM2 at 1 to 30 nM after 2 hrs by Western blot analysis; format: cell-based; outline: as §1
Target sequence in this assay (Q00987 whole entry, looked up, the tested form may be a part): as the sequence (Q00987 whole entry, the tested form may be a part) above

[8] = molecular target: Cellular tumor antigen p53 (Homo sapiens) (UniProt P04637); assay: Activation of p53 in human RS4:11 cells assessed as increase in PUMA mRNA expression at 3 nM after 1 to 2 hrs by qRT-PCR analysis; format: cell-based
Chain of Cellular tumor antigen p53 (Homo sapiens) (P04637 whole entry, looked up): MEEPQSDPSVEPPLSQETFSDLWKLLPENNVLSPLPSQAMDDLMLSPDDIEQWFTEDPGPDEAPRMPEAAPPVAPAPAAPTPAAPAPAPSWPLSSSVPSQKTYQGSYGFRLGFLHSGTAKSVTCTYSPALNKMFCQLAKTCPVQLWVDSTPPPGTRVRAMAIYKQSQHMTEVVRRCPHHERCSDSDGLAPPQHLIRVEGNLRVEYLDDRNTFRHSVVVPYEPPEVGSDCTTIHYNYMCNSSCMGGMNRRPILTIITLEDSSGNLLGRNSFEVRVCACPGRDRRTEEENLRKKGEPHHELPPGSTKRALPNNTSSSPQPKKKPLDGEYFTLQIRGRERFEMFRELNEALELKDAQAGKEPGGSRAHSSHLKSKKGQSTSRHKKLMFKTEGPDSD
Outline: (§3)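 RS4;11 cells (RPMI 1640, 10% FBS, 37 °C, 5% CO2) treated with 3 nM or 10 nM compound; total RNA extracted and mRNA of p53 targets MDM2, CDKN1A, PUMA and BAX quantified by qRT-PCR. Mean ± standard error from at least three independent experiments.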

[9] = molecular target: Cellular tumor antigen p53 (Homo sapiens) (UniProt P04637); assay: Activation of p53 in human RS4:11 cells assessed as increase in BAX mRNA expression at 3 nM after 1 to 2 hrs by qRT-PCR analysis; format: cell-based; outline: as §3
[10] = tested on: MDA-MB-468; assay: Antiproliferative activity against human MDA-MB-468 cells transfected with MDM2 siRNA assessed as cell growth inhibition after 4 days by WST-8 assay; format: functional, cell-based; conditions: MDA-MB-468, 96 h
Outline: (§4)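 MDA-MB-231 or MDA-MB-468 cells transfected for 2 days using Lipofectamine RNAiMAX with MDM2 siRNA, one of two CRBN siRNAs, or non-targeting control siRNA. Compound then added and growth read by WST-8 at 450 nm.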

[11] = tested on: MDA-MB-468; assay: Antiproliferative activity against human MDA-MB-468 cells harboring mutant p53 assessed as cell growth inhibition without interaction with cereblon after 4 days by WST-8 assay; format: functional, cell-based; conditions: MDA-MB-468, 96 h
[12] = tested on: MDA-MB-231; assay: Antiproliferative activity against human MDA-MB-231 cells transfected with CRBN siRNA LQ-021086-11-0002 assessed as cell growth inhibition after 4 days by WST-8 assay; format: functional, cell-based; conditions: MDA-MB-231, 96 h; outline: as §4
[13] = tested on: MDA-MB-468; assay: Antiproliferative activity against human MDA-MB-468 cells transfected with CRBN siRNA LQ-021086-10-0002 assessed as cell growth inhibition after 4 days by WST-8 assay; format: functional, cell-based; conditions: MDA-MB-468, 96 h; outline: as §4
[14] = tested on: MDA-MB-468; assay: Antiproliferative activity against human MDA-MB-468 cells assessed as cell growth inhibition after 4 days in presence of control siRNA for 3 days followed by compound treatment by WST-8 assay; format: functional, cell-based
[15] = molecular target: T2, Protein cereblon/Eukaryotic peptide chain release factor GTP-binding subunit ERF3A/DNA damage-binding protein 1/Cullin-4A (Homo sapiens) (UniProt Q96SW2+Q16531+Q13619+P15170); assay: Protac activity at GSPT1/CUL4/DDB1/CRBN in human RS4:11 cells expressing wild type p53 assessed as effect on GSPT1 mRNA level after 3 hrs by qRT-PCR analysis; format: cell-based
T2 sequence (P15170 whole entry, looked up): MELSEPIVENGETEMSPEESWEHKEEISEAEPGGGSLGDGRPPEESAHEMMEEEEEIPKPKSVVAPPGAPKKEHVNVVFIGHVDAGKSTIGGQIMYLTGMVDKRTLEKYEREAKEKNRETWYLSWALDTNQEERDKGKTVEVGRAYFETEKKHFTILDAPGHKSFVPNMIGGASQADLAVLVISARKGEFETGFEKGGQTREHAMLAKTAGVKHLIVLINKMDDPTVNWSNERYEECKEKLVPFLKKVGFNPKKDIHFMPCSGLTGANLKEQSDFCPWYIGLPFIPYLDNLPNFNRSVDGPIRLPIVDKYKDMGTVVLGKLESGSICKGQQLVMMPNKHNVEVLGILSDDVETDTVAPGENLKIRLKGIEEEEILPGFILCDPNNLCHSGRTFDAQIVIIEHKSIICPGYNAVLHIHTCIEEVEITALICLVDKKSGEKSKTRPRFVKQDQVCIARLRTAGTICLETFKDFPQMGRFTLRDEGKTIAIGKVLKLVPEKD
T2 sequence (Q13619 whole entry, looked up): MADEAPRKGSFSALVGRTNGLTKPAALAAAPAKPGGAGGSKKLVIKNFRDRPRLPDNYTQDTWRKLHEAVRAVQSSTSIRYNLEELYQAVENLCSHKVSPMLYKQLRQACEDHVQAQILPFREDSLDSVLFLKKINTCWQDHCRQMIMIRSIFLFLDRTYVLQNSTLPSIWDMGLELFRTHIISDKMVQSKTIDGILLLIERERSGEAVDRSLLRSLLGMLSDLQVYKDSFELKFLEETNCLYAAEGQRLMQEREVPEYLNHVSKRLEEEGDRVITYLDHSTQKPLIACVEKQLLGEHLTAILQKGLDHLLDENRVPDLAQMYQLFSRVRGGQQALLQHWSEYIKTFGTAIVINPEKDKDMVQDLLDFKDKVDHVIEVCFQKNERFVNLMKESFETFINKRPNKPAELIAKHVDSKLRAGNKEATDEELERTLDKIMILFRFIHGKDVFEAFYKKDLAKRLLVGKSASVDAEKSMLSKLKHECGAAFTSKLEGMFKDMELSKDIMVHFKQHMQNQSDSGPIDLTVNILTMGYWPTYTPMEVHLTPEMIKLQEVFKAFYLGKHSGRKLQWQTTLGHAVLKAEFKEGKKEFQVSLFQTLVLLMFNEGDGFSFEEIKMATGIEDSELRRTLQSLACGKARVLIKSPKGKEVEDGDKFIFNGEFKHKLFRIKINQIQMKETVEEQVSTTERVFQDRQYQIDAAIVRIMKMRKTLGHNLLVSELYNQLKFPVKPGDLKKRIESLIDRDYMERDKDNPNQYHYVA
T2 sequence (Q16531 whole entry, looked up): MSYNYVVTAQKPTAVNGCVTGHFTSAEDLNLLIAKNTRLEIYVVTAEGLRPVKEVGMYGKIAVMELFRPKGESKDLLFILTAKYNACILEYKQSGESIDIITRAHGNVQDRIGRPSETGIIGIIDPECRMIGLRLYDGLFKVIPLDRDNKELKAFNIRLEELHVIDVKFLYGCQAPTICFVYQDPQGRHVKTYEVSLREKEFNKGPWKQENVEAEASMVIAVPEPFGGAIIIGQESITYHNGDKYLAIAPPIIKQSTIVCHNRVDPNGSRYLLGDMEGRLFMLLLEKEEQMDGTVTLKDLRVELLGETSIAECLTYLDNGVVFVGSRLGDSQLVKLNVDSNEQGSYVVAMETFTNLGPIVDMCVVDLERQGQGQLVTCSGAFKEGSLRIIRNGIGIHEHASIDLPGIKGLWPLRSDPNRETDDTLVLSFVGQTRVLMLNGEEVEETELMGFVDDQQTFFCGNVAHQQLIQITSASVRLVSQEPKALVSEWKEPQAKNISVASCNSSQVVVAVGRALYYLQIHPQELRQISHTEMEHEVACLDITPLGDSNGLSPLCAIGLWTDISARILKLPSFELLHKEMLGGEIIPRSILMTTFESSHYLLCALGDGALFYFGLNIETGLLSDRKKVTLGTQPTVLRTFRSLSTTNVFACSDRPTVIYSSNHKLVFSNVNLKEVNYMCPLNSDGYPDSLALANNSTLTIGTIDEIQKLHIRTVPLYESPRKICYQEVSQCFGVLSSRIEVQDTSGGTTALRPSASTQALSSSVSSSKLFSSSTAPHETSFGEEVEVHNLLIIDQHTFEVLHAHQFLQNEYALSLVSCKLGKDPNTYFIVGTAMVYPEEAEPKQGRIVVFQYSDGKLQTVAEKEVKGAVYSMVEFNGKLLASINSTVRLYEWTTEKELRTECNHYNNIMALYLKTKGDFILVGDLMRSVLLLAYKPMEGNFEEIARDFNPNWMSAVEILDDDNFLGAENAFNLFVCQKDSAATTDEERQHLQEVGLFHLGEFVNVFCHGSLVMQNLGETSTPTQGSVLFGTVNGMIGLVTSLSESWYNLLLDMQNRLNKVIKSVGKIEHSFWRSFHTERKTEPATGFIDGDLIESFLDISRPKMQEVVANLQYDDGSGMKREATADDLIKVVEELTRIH
T2 sequence (Q96SW2 whole entry, looked up): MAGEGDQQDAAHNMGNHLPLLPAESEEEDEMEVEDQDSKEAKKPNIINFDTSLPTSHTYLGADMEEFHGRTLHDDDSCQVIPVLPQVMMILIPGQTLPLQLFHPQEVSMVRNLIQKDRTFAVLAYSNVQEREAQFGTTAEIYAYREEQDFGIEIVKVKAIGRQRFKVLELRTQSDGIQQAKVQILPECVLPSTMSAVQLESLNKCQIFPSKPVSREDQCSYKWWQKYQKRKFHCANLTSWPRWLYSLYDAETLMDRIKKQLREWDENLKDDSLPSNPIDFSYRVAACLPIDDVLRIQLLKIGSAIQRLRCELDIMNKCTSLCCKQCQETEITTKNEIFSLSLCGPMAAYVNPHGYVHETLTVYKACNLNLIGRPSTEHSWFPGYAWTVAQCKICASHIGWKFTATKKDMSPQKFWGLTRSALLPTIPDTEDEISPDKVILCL
Outline: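 Total RNA taken from treated cells at the indicated time points. RNA concentration measured on a plate reader. GSPT1 mRNA quantified by qRT-PCR. Data are mean ± standard error from at least three independent experiments.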

[16] = molecular target: T3, Eukaryotic peptide chain release factor GTP-binding subunit ERF3A (Homo sapiens, UniProt P15170); assay: Induction of GSPT1 degradation in human MDA-MB-468 cells transfected with CRBN siRNA LQ-021086-10-0002 assessed as decrease in GSPT1 protein level at 0.1 uM after 2 to 24 hrs by Western blot analysis; format: cell-based
T3 sequence (P15170 whole entry): as the sequence (P15170 whole entry, looked up) above
Outline: (§5)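 MDA-MB-231 or MDA-MB-468 cells transfected 2 days with CRBN siRNA (Lipofectamine RNAiMAX; non-targeting siRNA as control), then exposed to 0.1 μM for 2 h or 24 h. Cell culture was RPMI 1640 with 10% FBS at 37 °C, 5% CO2. GSPT1 and cereblon protein were probed by Western blot.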

[17] = molecular target: T3, Eukaryotic peptide chain release factor GTP-binding subunit ERF3A; assay: Induction of GSPT1 degradation in human MDA-MB-468 cells transfected with CRBN siRNA LQ-021086-11-0002 assessed as decrease in GSPT1 protein level at 0.1 uM after 2 to 24 hrs by Western blot analysis; format: cell-based; outline: as §5
[18] = molecular target: GSPT1/E3 ubiquitin-protein ligase Mdm2 (Homo sapiens) (UniProt Q00987+P15170); assay: Binding affinity to GSPT1/MDM2 in human MDA-MB-231 cells assessed as GSPT1 degradation at 0.1 to 1 uM after 2 hrs by Western blot analysis; format: cell-based
Chain of GSPT1/E3 ubiquitin-protein ligase Mdm2 (Homo sapiens) (P15170 whole entry, looked up): as above
Chain of GSPT1/E3 ubiquitin-protein ligase Mdm2 (Homo sapiens) (Q00987 whole entry, looked up): as the sequence (Q00987 whole entry, the tested form may be a part) above

[19] = molecular target: T3, Eukaryotic peptide chain release factor GTP-binding subunit ERF3A; assay: Induction of GSPT1 degradation in human RS4:11 cells at 0.1 uM pretreated with Nedd8 inhibitor MLN4924 followed by compound treatment after 2 hrs by Western blot analysis
[20] = molecular target: T2, Protein cereblon/Eukaryotic peptide chain release factor GTP-binding subunit ERF3A/DNA damage-binding protein 1/Cullin-4A (Homo sapiens); assay: Protac activity at GSPT1/CUL4/DDB1/CRBN in human RS4:11 cells expressing wild type p53 assessed as decrease in GSPT1 protein level by measuring fold change of protein level before and after treatment at 0.1 uM measured after 3 hrs relative to control

Q: Which IC50 [1] does the source give for O=C1CCC(N2Cc3c(CCCCCNC(=O)[C@@H]4NC5(CCCCC5)[C@@]5(C(=O)Nc6cc(Cl)ccc65)[C@H]4c4cccc(Cl)c4F)cccc3C2=O)C(=O)N1 (stereo not given in full) here?
A: 67.5 nM

Q: And the Activity [2]?
A: inactive

Q: And the IC50 [3]?
A: 3.5 nM

Q: What about the IC50 [4] of the same compound?
A: 7.9 nM

Q: And the IC50 [5]?
A: 3.4 nM

Q: What about the IC50 [6] of the same compound?
A: 26.4 nM

Q: What about the Activity [7] of the same compound?
A: Active

Q: And the Activity [8]?
A: inactive

Q: What about the Activity [9] of the same compound?
A: inactive

Q: And the IC50 [10]?
A: 19.8 nM

Q: And the IC50 [11]?
A: 26.4 nM

Q: And the IC50 [12]?
A: > 3000 nM

Q: And the IC50 [13]?
A: > 1000 nM

Q: What about the IC50 [14] of the same compound?
A: 62 nM

Q: What about the Activity [15] of the same compound?
A: inactive

Q: And the Activity [16]?
A: inactive

Q: What about the Activity [17] of the same compound?
A: inactive

Q: And the Activity [18]?
A: inactive

Q: What about the Activity [19] of the same compound?
A: inactive

Q: What about the fold change [20] of the same compound?
A: 5.3
